Activity and inhibition data for five compounds are collected here from ChEMBL document CHEMBL1148191, “2-Hydroxymethyl-3,4-dihydroxy-6-methyl-pyrrolidine (6-deoxy-DMDP), an alkaloid beta-mannosidase inhibitor from seeds of Angylocalyx pynaertii” (J Nat Prod, 1993).

For one test, the system named is Canavalia ensiformis. Nature of the test: Inhibition of jack beans alpha-mannosidase. The gist of the method:
(§1)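 Commercial arylglycosidases, with α-L-fucosidase from bovine kidney. Activity was measured colorimetrically as p-nitrophenol released from the matching p-nitrophenyl glycoside substrate.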

Another test has as its system Saccharomyces cerevisiae. Nature of the test: Inhibition of yeast alpha-glucosidase. A digest of the protocol:
as §1

In the next test the test system is Prunus dulcis. The experiment in a line: Inhibition of almonds beta-glucosidase. The gist of the method:
as §1

For test [1], the target named is T1, Exo-1,4-beta-xylosidase xlnD (Aspergillus niger) (UniProt O00089).
T1 sequence (whole entry): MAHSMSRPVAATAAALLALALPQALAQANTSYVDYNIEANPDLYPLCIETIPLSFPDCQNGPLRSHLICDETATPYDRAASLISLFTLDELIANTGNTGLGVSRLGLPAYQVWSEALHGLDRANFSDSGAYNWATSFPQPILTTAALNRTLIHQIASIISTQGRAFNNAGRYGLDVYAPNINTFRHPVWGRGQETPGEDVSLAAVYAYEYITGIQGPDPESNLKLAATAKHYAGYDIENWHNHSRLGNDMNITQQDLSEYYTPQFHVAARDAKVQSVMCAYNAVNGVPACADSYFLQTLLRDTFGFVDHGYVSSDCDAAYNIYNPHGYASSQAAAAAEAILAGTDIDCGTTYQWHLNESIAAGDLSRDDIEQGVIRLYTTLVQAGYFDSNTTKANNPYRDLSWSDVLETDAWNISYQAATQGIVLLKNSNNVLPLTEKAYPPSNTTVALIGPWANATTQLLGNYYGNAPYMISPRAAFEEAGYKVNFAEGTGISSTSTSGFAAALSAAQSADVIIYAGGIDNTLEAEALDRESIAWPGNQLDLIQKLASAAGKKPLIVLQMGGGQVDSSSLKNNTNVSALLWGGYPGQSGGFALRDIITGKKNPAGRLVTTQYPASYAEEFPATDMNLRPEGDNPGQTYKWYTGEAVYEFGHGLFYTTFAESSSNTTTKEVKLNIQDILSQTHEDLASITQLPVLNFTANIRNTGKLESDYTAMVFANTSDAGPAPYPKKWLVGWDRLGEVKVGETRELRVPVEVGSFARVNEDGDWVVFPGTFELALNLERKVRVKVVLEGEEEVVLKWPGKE
The experiment in a line: Inhibition of Aspergillus niger beta-xylosidase. A digest of the protocol: as §1

In test [2] the target is T2, Beta-galactosidase (Bos taurus) (UniProt Q58D55).
T2 sequence (whole entry): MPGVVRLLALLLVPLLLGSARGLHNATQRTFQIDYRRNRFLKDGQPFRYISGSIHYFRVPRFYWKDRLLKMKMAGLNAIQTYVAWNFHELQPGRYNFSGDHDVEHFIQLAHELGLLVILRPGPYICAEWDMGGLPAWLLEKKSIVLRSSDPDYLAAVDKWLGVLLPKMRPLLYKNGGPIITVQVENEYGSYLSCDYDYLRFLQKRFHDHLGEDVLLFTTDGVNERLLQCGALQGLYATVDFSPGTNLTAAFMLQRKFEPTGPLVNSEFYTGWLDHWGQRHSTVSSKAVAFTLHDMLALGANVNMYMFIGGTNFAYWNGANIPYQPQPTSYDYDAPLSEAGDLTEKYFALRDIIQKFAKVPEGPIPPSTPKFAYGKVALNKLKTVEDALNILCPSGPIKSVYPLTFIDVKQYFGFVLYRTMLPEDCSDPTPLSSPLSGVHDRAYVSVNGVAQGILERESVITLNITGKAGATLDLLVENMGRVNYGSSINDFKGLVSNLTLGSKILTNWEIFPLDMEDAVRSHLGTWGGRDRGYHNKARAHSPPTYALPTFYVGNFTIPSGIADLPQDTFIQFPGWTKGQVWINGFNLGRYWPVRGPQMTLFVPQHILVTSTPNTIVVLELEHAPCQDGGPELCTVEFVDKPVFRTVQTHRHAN
The experiment in a line: Inhibition of bovine liver beta-galactosidase. A digest of the protocol:
as §1

The target of test [3] is T3, Beta-mannosidase A (Aspergillus niger) (UniProt Q9UUZ3).
T3 sequence (whole entry): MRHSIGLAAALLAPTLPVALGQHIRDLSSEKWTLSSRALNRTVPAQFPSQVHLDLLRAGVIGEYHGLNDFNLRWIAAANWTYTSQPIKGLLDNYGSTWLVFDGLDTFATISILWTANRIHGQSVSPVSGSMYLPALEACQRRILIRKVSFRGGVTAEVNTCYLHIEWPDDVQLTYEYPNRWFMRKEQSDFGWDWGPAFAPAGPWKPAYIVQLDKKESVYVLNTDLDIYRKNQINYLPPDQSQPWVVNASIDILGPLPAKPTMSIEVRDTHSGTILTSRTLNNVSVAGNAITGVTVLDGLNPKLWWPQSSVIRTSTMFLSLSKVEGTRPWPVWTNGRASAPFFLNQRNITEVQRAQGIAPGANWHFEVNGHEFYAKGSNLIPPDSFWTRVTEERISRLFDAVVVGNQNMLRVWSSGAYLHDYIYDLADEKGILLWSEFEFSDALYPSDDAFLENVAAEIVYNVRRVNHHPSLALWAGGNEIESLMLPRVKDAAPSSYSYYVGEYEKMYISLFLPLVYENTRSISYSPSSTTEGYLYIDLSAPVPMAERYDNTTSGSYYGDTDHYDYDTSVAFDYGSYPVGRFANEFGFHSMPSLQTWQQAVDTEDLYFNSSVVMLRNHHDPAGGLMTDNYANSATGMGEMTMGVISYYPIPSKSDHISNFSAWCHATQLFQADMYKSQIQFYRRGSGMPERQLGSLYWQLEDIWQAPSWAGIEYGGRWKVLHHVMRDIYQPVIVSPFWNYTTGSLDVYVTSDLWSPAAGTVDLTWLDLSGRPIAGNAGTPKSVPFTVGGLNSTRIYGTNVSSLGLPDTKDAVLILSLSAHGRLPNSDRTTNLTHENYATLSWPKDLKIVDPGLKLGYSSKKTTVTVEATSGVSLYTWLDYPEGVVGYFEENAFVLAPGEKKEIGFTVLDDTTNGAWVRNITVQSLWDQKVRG
The experiment in a line: Inhibition of Aspergillus niger beta-mannosidase at 380 uM. The gist of the method: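 β-Mannosidase was purified from Aspergillus niger. Activity was read colorimetrically as p-nitrophenol release from the p-nitrophenyl glycoside substrate, expressed relative to untreated enzyme over a range of inhibitor concentrations. Kinetics were analysed by Lineweaver-Burk plot.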

A further test relates to Aspergillus niger. The experiment in a line: Inhibition of Aspergillus niger alpha-galactosidase. The gist of the method:
as §1

Calls of active or inactive are those of the source. No cut-off for these calls is given here.

On to `O[C@H]1[C@H]2[C@H](O)CCCN2C[C@H]1O`, for which the outcome with Canavalia ensiformis was Active.
As for `OC[C@H]1NC[C@@H](O)[C@@H](O)[C@@H]1O`, in the test on Canavalia ensiformis, the result was Active.
Turning to `OC[C@H]1N[C@H](CO)[C@@H](O)[C@@H]1O`, the outcome with Saccharomyces cerevisiae and in the test with Prunus dulcis was Active.
Consider `OC[C@H]1NC[C@@H](O)[C@@H]1O`, for which the result in the test on Saccharomyces cerevisiae and with Prunus dulcis was Active.
The term inhibition denotes how much of the control response was suppressed. For the compound `C[C@H]1N[C@H](CO)[C@@H](O)[C@@H]1O`, the result (in the test on Saccharomyces cerevisiae; in the test on Prunus dulcis; in test [1]; with Aspergillus niger; with Canavalia ensiformis) was inactive. Moreover, the result in test [2] was Active. In test [3], this compound gave an inhibition of 50%.
